# Laboratory results reported in ChEMBL document CHEMBL4513216, “Probing the Open Global Health Chemical Diversity Library for Multistage-Active Starting Points for Next-Generation Antimalarials” (ACS Infect Dis, 2020).
# Assay: Toxicity liver stage against HepG2, at 10uM
# Format: cell-based
# Set-up: test concentration 10 uM, cell line HepG2-A16-CD81EGFP
# Settings: human, HepG2-A16-CD81EGFP cells; read-out: INHIBITION
# Summary of the method: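 Uninfected HepG2-A16-CD81EGFP cells, 3 × 10^3 per well, 1536-well, plated on prespotted compound at 10 μM final, parasite-free screening media added to match infected plates; puromycin 10 μM positive, DMSO 0.5% negative; run in parallel with 48 h PbLuc assay at 37 °C, 5% CO2; viability by CellTiter-Glo luminescence, normalized to controls.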
row,SMILES,cytotoxicity at 10 µM [%]
1,CCn1ccnc1CN1CCCC(CO)(Cc2cccc(OC)c2)C1 (stereo unspecified),3.25
2,O=c1[nH]cnc2[nH]c(N3CCCCC3)nc12,3.03
3,F[C@@H]1CN(Cc2ccccc2)C[C@@H]1OCc1nc2cnccc2[nH]1,-0.966
4,c1ccc(O[C@H]2COCCN(Cc3cccc4c3OCO4)C2)cc1,3.53
5,Cc1n[nH]c2c1C(c1ccc(F)cc1)SCC(=O)N2 (stereo unspecified),2.06
6,CN1CC[C@H](N(Cc2ccccc2)CC2CC2)C[C@H](O)C1,-1.47
7,Cc1ccc(C(=O)N2CC(=O)N(Cc3cccs3)CC(O)C2)cc1 (stereo unspecified),-5.46
8,O=C(Cn1ccc2ccccc21)NC[C@@H]1CCCN2CCCC[C@H]12,-4.16
9,COCC(=O)N1CCC(c2ccc(OC)cc2)C1 (stereo unspecified),1.81
10,Cc1nc(OCC(=O)N2CCCC2)cc(-n2cccn2)n1,3.99
11,Cn1cc(CN2CCc3c(c(COCC#N)nn3C)C2)cn1,-2.45
12,CN(C)Cc1nn(C)c2c1CN(C(=O)c1cccc(C#N)c1)C2,7.38
13,O=C(c1ccnnc1)N1C[C@H]2CCC[C@@H](OCc3cccnc3)[C@@H]2C1,5.19
14,O=C(C1CCOCC1)N1CCO[C@@H]2[C@@H](OCc3ccncc3)CC[C@@H]21,8.5
15,COCC1COCCC12CCN(C(=O)CC1Cc3ccccc3C1)CC2 (stereo unspecified),4.03
16,COCC1CN(C(=O)C2=CCCC2)Cc2cnn(CC3CC3)c21 (stereo unspecified),9.61
17,CC(C)CCNC(=O)c1c(-n2cnnn2)sc2c1CCCC2,8.79
18,CNC(=O)[C@H]1C[C@@H]2CN(S(=O)(=O)c3ccccc3)C[C@@H]2N1C(C)=O,-10.4
19,Cc1ccc2c(cnn2CCC(=O)NCc2csc(C)n2)c1,1.14
20,CCn1nc(C)c(C(=O)Nc2ccc3c(c2)C(C)(C)C(=O)N3C)c1C,6.42
21,CCOc1ccccc1Nc1nc2c(C)nn(C)c2c(=O)n1C,-7.53
22,O=C(NCCc1cc2nc(-c3ccncc3)ccn2n1)C1CC1,5.82
23,CN1CCC(Cc2cccc(-c3cc(F)ccc3C(=O)O)n2)CC1,-3.22

row,SMILES,cytotoxicity at 10 µM [%]
1,CC(C)N1CCC(Cc2cc(-c3cccc(C(=O)O)c3)ncn2)CC1,-8.99
2,CC(C)C(=O)N1CCC(Cc2nccnc2Nc2ccccn2)CC1,-7.08
3,Cc1c[nH]nc1C1CCCN(C(=O)c2c(C)noc2C)C1 (stereo unspecified),-3.53
4,Cn1ccc(C(=O)N2CCC(Cc3cccc4ncccc34)C2)n1 (stereo unspecified),-4.83
5,Cc1cc(Br)cnc1N(C)CC1CCOC1 (stereo unspecified),4.99
6,Cc1csc(N2CCCN(C(=O)c3nccnc3N)CC2)n1,-2.42
7,COc1ccc(Br)cc1Cn1nc(C(N)=O)ccc1=O,8.09
8,CC(C)N(CC(C)(C)O)C(=O)NC1CC1,5.73
9,Cn1cc(C2(C)CN(C(=O)COc3ccccc3F)CCO2)cn1 (stereo unspecified),0.814
10,CNC(=O)c1ccc(NC(=O)NC(C)CCc2cccn2C)c(C)c1 (stereo unspecified),3.75
11,Cc1nnc(C2Cc3ccccc3CN2Cc2nc(C3CC3)no2)o1 (stereo unspecified),-13.1
12,CCCC(=O)NC1CCCN(C(=O)c2ccc(C)nc2)C1 (stereo unspecified),17.5
13,COC(=O)c1sc2cccc(F)c2c1CNC(=O)C1CCOC1 (stereo unspecified),8.97
14,Cc1cc(N2CCc3c(ncn3C3CC3)C2)nc(N)n1,-5.44
15,Cc1nc(C)c(CCNC(=O)NC2CC(=O)N(C(C)(C)C)C2)s1 (stereo unspecified),-1.08
16,CN1CCC(CCNC(=O)N2CCN(Cc3ccon3)CC2)CC1,-6.49
17,CC(C)(C)NC(=O)C1CSCN1S(=O)(=O)c1ccccc1S(C)(=O)=O (stereo unspecified),-4.04
18,Cc1n[nH]c(C2CN(CC(=O)NCCC3=CCCCC3)CCO2)n1 (stereo unspecified),12.9
19,CCSc1ccc(C(=O)N2CCCC2C(=O)N2CCOCC2)cn1 (stereo unspecified),-6.98
20,CC(C)(C)c1cc(NC(=O)CN2CCCC(Cn3cncn3)C2)on1 (stereo unspecified),3.69
21,CN(CCCc1n[nH]c(N)c1C#N)C(=O)NC1CC1,5.85
22,NC(=O)NC(=O)CCN1C(=O)CC(Cc2ccc(F)cc2)C1=O (stereo unspecified),-0.327
23,CCCN(CC(F)F)c1cc(COC)nc2ncnn12,-3.22

row,SMILES,cytotoxicity at 10 µM [%]
1,COc1cc(-n2cccc2)c(Cl)cc1C(=O)NS(C)(=O)=O,0.872
2,CC(NC(=O)N1CCN(c2ncccn2)CC1)c1ccc(C#N)cc1 (stereo unspecified),-2.81
3,CC(C)c1nc(C2CCCN2CCNS(C)(=O)=O)no1 (stereo unspecified),3.33
4,CC(C)C(O)CCNC(=O)Nc1cc(F)ccc1-n1cccn1 (stereo unspecified),-3.86
5,Cc1[nH]c2ccccc2c1CCNC(=O)N1CCC2(C1)OCCO2,1.12
6,Cc1noc(CN2CCN(CC(C)O)CC2)n1 (stereo unspecified),-10
7,CC(CNC(=O)c1cccnc1Oc1cccnc1)N(C)C (stereo unspecified),-14
8,Cc1ccc(-c2nc(CN3CCOC(Cn4cccn4)C3)cs2)o1 (stereo unspecified),-8.86
9,CN(Cc1cccs1)C(=O)CN1CCCC1Cn1cncn1 (stereo unspecified),-15.6
10,NC(=O)C1CCN(C(=O)Cn2nc(-c3ccccc3)oc2=O)C1 (stereo unspecified),-13
11,CC(C)C1CN(C(=O)c2nccnc2N)CCS1 (stereo unspecified),-8.54
12,Cc1nn(C)c(N2CCOCC2)c1CNC(C)c1cccnc1 (stereo unspecified),-13.6
13,CN(C)CCO[C@H]1CN(C(=O)c2ccc(C#N)cc2)[C@@H]2COC[C@H]12,0.929
14,CNCC(=O)Nc1cccc(-c2cnc(NCCO)nc2)c1,-6.94
15,C[C@H]1CCCCN1CCCNc1nccc(-c2c[nH][nH]c2=O)n1,-6.91
16,O=C1CN(CC2CC2)Cc2nc(NCCc3ccccn3)sc21,-12.3
17,CSCc1noc(CN2CC3(CCCC3)CC2=O)n1,4.29
18,O=c1[nH]c(-c2cccnc2)nc2c1CCN(S(=O)(=O)N1CCCC1)C2,0.384
19,Cc1ccc(CSc2nc(N)cc(NCCS(=O)(=O)N(C)C)n2)cc1,0.479
20,CC(c1ccc(-c2cnc(N)nc2)cc1)N1CCOCC1 (stereo unspecified),1.97
21,O=C(c1scc2c1OCCO2)N1CCC(Cc2cccc(CO)c2)C1 (stereo unspecified),6.01
22,O=C(O)c1cccc(CC2CCN(c3ncc(F)cn3)CC2)c1,-108
23,CCC(=O)c1ccc(OCC(=O)NC(C)c2ncnn2CC)cc1 (stereo unspecified),1.9

row,SMILES,cytotoxicity at 10 µM [%]
1,CN1C(=O)c2ccc(C(=O)N(Cc3cnn(C)c3)C3CC3)cc2C1=O,5.68
2,CCC(CC)Cn1ncc(N2CCOCC2)cc1=O,-3.46
3,Cc1ncsc1CCC(=O)NCc1csc(N(C)C)n1,1.31
4,Nc1cc(N2CCCC(COc3ccc(F)cc3)C2)ncn1 (stereo unspecified),-0.106
5,COc1ccc(Cl)cc1S(=O)(=O)N(C)CC(N)=O,7.82
6,N#Cc1cccnc1N1CCCC(CO)(CCOc2ccccc2)C1 (stereo unspecified),3.04
7,Cc1noc(CN2CC(=O)N(C)c3ccccc3C2=O)n1,-5.03
8,CC1CCN(S(=O)(=O)NCC2CCOc3ccccc3C2)CC1 (stereo unspecified),-1.25
9,COCCN(C)C[C@@H]1CN(C(=O)c2cccc(C(F)(F)F)c2)C[C@@H]1CO,-17.5
10,COCCn1ccnc1C1CCCN(C(=O)CSCC2CC2)C1 (stereo unspecified),-14.6
11,CCn1cnnc1C1CCN(C(=O)c2cc(OC)ccc2OC)CC1,-4.2
12,CC(C)c1cc(NC(=O)CN2CCCC2Cn2cncn2)on1 (stereo unspecified),-4.05
13,CN(Cc1cccc(F)c1)Cc1nc2c(cnn2C)c(=O)[nH]1,-2.8
14,CCOc1ccnc(N2CCN(C(=O)c3ccoc3)CC2)n1,-6.1
15,COc1c(C2CCCN2CC(=O)Nc2cc(C)nn2C)c(C)nn1C (stereo unspecified),3.72
16,O=C(N1CCCC(n2cncn2)C1)C1(c2cccc(F)c2)CC1 (stereo unspecified),-2.91
17,O=C(NCC1CC1)Nc1ccc(OCC(F)(F)F)nc1,-2.4
18,COc1cccc2cc(CNC(=O)N3CCS(=O)(=O)CC3)oc12,-19.3
19,O=C(COc1ccccc1)NCCNC(=O)c1scnc1Cl,-4.83
20,Cc1ccccc1CCNC(=O)CN1CCCC(Cn2cncn2)C1 (stereo unspecified),-5.04
21,Cc1cc(CN(C)C(=O)c2ccc(F)c(C(F)(F)F)c2)no1,-10
22,CC(C)C(C)NC(=O)c1cc(Br)c2c(c1)OCCO2 (stereo unspecified),-9.89
23,Cc1ccccc1OCCN1CCCC(c2cc(C(N)=O)[nH]n2)C1 (stereo unspecified),-14.3

row,SMILES,cytotoxicity at 10 µM [%]
1,Cc1nc(C2CCCN(C(=O)c3cc(Cl)c4c(c3)OCO4)C2)no1 (stereo unspecified),-2.09
2,Cc1cnn(CC2CCCCN2C(=O)c2csc(C)n2)c1 (stereo unspecified),-1.16
3,O=C(C1CCOCC1)N1C[C@H]2CCC[C@@]2(COc2cccnc2)C1,-1.18
4,O=C(c1ccccn1)N1CCC2(CC1)COC(COCC1CC1)C2 (stereo unspecified),5.14
5,COCc1nn(C(C)C)c2c1CCN(Cc1cccs1)C2,-9.55
6,CN1CC(=O)N(c2cccc(F)c2)CC12CCN(Cc1ccsc1)C2 (stereo unspecified),4.93
7,CC(C)CS(=O)(=O)N1CCC2(CN(c3ccsc3)C(=O)CN2C)C1 (stereo unspecified),6.88
8,Cc1cccc(CN2CCc3nnc(Cn4cccc4)n3CC2)n1,1.7
9,Cc1occc1C(=O)N1CCCC2(CCN(CCN3CCCC3)C2=O)C1 (stereo unspecified),-9.18
10,CN(C)C(C)(C)CNCc1cn(C)nc1-c1cccnc1,11.8
11,CN(C)C[C@]12COC[C@H]1CN(C(=O)Cc1ccc3c(c1)OCO3)C2,-9.94
12,c1ccc(CN2CCc3c(COCC4CC4)cncc3C2)nc1,2.41
13,Cn1ccnc1CN1CCC2(CC1)Cc1ccccc1CNC2=O,-1.6
14,CN(C)c1ncc2c(n1)C1(CCN(Cc3ccccc3F)C1)COC2 (stereo unspecified),10.6
15,O=C([C@@H]1CCO[C@@H]2CCN(Cc3cccs3)C[C@H]21)N1CCCCO1,5.77
16,O=C(NC[C@]12COC[C@H]1CN(Cc1nccs1)C2)c1ccccc1,-11.8
17,CC(C)c1nn(C)cc1CNCc1ccnc(N(C)C)c1,-0.431
18,Cc1ccc2c(n1)N(C)CCN(C(=O)NC(C)C)C2,-3.38
19,CCCn1nccc1NC(=O)CN1CCc2cnc(CC)nc2C1,2.31
